Source: PubChem BioAssay
Rows were chosen to be rich in hits. Some 3.5% of all compounds tested hit in one or more screens of this group.
FGF22 binding = binders of human FGF22 protein, primary screen, FGF22 synaptogenesis inhibitor project, biophysical, thermal shift, single point | actives 1.5% (n = 340,000) | recombinant FGF22 thermal shift, SYPRO orange fluorescence; percent of sucrose octasulfate shift, DMSO zero | activity (Tm shift, normalised), % at 9.99 µM | Fibroblast growth factor 22 (Homo sapiens), Q9HCT0;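 active means mean Tm shift, scaled 0 neutral to 100 positive control, at about 1.3% or above, every replicate too, limit read from the data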
HIV Env fusion = inhibitors of HIV-1 Env-driven cell-cell fusion, primary screen, HeLa-JRFL effector, CEM21 target cells, luciferase; actives 1.1% (n = 360,000); inhibition, % at 12.3 µM;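 active means mean replicate inhibition score of at least 50 and every replicate individually at or above 50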
ERAP1 inh = human ERAP1 aminopeptidase inhibitors, primary screen, biochemical, single point, plate reader | Endoplasmic reticulum aminopeptidase 1 (Homo sapiens), Q9NZ08 | recombinant ERAP1, Leu-AMC fluorescence, 60 min | inhibition, % at 10.7 µM | actives 0.15% (n = 340,000);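 active means mean replicate inhibition of at least 30%, or all replicates individually reaching that 30% level; inactive means mean below 30% and not every replicate reaching it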
Target sequence (Q9NZ08 whole entry, looked up): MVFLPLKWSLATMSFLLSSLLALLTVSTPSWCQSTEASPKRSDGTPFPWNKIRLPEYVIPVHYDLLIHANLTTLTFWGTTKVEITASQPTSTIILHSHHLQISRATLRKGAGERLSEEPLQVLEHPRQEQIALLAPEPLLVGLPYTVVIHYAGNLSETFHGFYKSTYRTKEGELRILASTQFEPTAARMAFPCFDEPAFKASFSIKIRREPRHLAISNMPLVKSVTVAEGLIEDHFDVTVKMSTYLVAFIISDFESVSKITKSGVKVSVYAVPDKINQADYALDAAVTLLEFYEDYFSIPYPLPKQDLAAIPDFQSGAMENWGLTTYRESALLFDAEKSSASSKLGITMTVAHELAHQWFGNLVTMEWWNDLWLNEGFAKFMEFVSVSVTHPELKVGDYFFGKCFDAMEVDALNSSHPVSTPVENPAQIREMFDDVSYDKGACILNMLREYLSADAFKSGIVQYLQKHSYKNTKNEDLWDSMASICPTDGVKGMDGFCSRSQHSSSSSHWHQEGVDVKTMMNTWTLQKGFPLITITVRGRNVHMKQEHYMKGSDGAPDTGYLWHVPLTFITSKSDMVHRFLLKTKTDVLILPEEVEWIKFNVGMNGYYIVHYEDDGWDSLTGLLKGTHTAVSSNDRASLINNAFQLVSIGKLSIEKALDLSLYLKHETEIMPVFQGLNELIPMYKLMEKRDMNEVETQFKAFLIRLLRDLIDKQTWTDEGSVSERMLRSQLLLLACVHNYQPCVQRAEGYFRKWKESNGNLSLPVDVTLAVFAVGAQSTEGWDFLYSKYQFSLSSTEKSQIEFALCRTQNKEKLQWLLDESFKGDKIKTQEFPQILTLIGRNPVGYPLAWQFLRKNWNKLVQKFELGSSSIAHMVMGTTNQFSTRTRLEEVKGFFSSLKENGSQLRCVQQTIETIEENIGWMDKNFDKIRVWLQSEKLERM
Ecoli rRNA inh = reduced GFP signal of wild-type E. coli, primary screen, bacterial rRNA inhibitor project, GFP/RFP fluorescence, OD600, single point; actives 1.6% (n = 350,000); E. coli WT GFP vs humanized-ribosome RFP mutants, 24 h; stronger effect = lower value; DMSO median 0, no signal -100; GFP signal change (wild-type ribosome), % (concentration not given with the values);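 active means significant combined selectivity score with lowered wild-type GFP, culture density cut under 30%, mutant RFP and density less affected; inactive means any of these conditions unmet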
PGC1a acetyl inh = inhibitors of PGC1a acetylation signal, primary screen, cell-based, U2OS, AlphaScreen, inhibitor mode | inhibition, % at 15.6 µM | actives 0.17% (n = 350,000) | AlphaScreen anti-acetyl-lysine; with virally co-expressed GCN5 acetyltransferase;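 active means every replicate shows inhibition of at least 40%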
Cneo AK release = Cryptococcus neoformans cell lysis inducers, primary screen, AK release luminescence, single concentration; lysis activity, % at 15 µM; AID 651654, 2012; C. neoformans lysis, adenylate kinase release luminescence, 4 h; normalised: neutral wells 0, clomiphene wells 100; actives 0.2% (n = 360,000);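 active means mean lysis activity across replicates of at least 80%, whatever share of replicates individually reach that level; inactive means mean lysis activity below 80%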
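Signal: Adenylate kinase release luminescence | Assay system: Log-phase Cryptococcus neoformans yeast cells | Input: Cells at 5 × 10^6 per mL | Buffer or medium: Fresh YPD growth medium | Compound: Single dose | Schedule: Static 4 h at 37 °C with compound, 1 h detection | Controls: Clomiphene | Read-out: Luminescence rise reflecting yeast cell lysis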
Hits are given with their value; . = inactive; / = not tested or not shown; ! = not active in a repeat.

SMILES	FGF22 binding	HIV Env fusion	ERAP1 inh	Ecoli rRNA inh	PGC1a acetyl inh	Cneo AK release
CCOc1cc2c(cc1OC)C(c1cccc([N+](=O)[O-])c1)NCC2 (stereo not given)	43	.	.	.	/	/
Cc1cc(N/N=C/c2ccccc2F)nc(NCc2ccccc2)n1	.	.	.	-30	/	/
CCCC(=O)Nc1ccc2c(c1)OC[C@@H](C)N(Cc1ccccn1)C[C@@H](C)[C@H](OC)CN(C)C2=O	.	.	.	.	.	94.4
Cc1ccc(CN2CC(N3CCC(c4ccccc4)CC3)CS2(=O)=O)cc1 (stereo not given)	.	.	/	.	.	.
CC(=O)N1[C@H](Cc2ccccc2)C=C[C@]1(C)C(=O)NCCN1CCOCC1	.	.	.	.	.	.
CN(C(=O)OC(C)(C)C)c1ccc(-c2nc3ccccc3s2)cc1	.	57.2	.	.	/	.
Cc1ccccc1OCCNC(=O)CNC(=O)c1ccccc1O	.	/	.	-26.7	.	.
CC1(C)C2CCC1(C)C(OCCNCCOC(=O)Nc1ccccc1)C2 (stereo not given)	.	68.6	.	.	.	.
COc1ccc(-c2nc3ccc(Cl)cn3c2Cc2cccc(Cl)c2)cc1OC	.	/	.	.	.	.
COc1ccc(C(=O)NC(=S)Nc2ccc(Cc3ccncc3)cc2)cc1	44	.	.	.	.	/
COCC(=O)N1C[C@@H](C)[C@@H](OC)CN(C)C(=O)c2cc(NC(=O)c3ccc(F)cc3)ccc2OC[C@H]1C	.	/	.	.	.	.
NC1=NC[C@H](Cc2ccccc2)N1CCCCC1CCCCC1	.	.	.	.	/	.
c1cc(SC2CCCCC2)cc(-c2nc3cnccn3c2NC2CCCCC2)c1	.	59.1	.	.	/	.
COc1ccc(NC(=O)COc2ccc(/C=N/NC(=O)c3cccnc3)cc2OC)cc1	.	.	.	.	/	/
O=C(C[C@@H]1CC[C@@H]2[C@H](COC[C@@H](O)CN2Cc2ccccc2)O1)N1CCOCC1	.	.	.	.	.	.
Cc1ccc(S(=O)(=O)N[C@@H]2C=C[C@H](CC(=O)N3CCC(Cc4ccccc4)CC3)O[C@H]2CO)cc1	.	.	.	.	.	.
Cc1ccc(-n2c(-c3ccccc3)c[n+]3c2CCc2ccccc2-3)c(C)c1	.	.	.	-53	/	/
Cc1cc(Cl)nc(-n2nc(C)cc2C)n1	/	.	.	-32.4	.	.
Cc1nc2nc(-c3ccccc3)cn2nc1C	.	/	.	-26	.	.
C[C@@H]1CN([C@H](C)CO)S(=O)(=O)c2ccc(C#Cc3ccccn3)cc2O[C@@H]1CN(C)Cc1ccc(F)cc1	.	.	.	.	.	.
COc1cccc(S(=O)(=O)N(C)C[C@H]2OCc3cnnn3CCCC(=O)N([C@H](C)CO)C[C@H]2C)c1	.	.	.	.	.	103!
CCCC(=O)Nc1ccc(S(=O)(=O)Nc2cc(OC)nc(OC)n2)cc1	.	.	.	.	/	.
CCc1ccc(-c2cn3nc(C)c(C)nc3n2)cc1	/	76	/	/	.	.
Cc1cc(C(=O)OCC(=O)N2CCCCCC2)ccc1[N+](=O)[O-]	.	/	.	.	.	.
Cc1cccc(OCCCC(=O)Nc2ccc(Cl)c(S(=O)(=O)N3CCOCC3)c2)c1	.	62	.	.	.	.
SMILES	FGF22 binding	HIV Env fusion	ERAP1 inh	Ecoli rRNA inh	PGC1a acetyl inh	Cneo AK release
COc1ccccc1NC(=O)c1cc2cc(Br)ccc2cc1O	.	57	.	.	/	/
Cc1noc(C)c1NC(=O)Nc1ccc2c(c1)C(=O)N(C)[C@@H]1CC[C@@H](CC(=O)N[C@H]3CCN(Cc4ccccc4)C3)O[C@@H]1CO2	.	.	.	.	.	.
C[C@H](CO)N1C[C@H](C)[C@@H](CN(C)C)Oc2cc(-c3ccc(C#N)cc3)ccc2S1(=O)=O	.	.	.	.	.	.
C[C@@H]1CN([C@H](C)CO)C(=O)c2cc(NC(=O)Nc3ccc(F)cc3)ccc2O[C@H]1CN(C)C(=O)Nc1ccccc1	.	.	.	.	.	.
CCOc1ccc(N2CC(NS(=O)(=O)c3cccs3)CC2=O)cc1 (stereo not given)	/	56	.	.	/	.
CC1(C)C2CCC(C2)C1(C)NC(=O)CNCC1CCCCC1 (stereo not given)	.	61.4	.	.	/	/
O=C(CSc1nc(-c2ccco2)cc(C(F)(F)F)n1)Nc1ccccc1C(F)(F)F	/	74	/	/	.	.
Cc1ccc2cc3cc(C(=O)NCCN4CCOCC4)oc3nc2c1	/	59	/	/	.	.
N#C/C(=N\Nc1cc(Cl)cc(Cl)c1)c1nnc2n1CCCCC2	43.2	.	.	.	/	.
Cn1cc(/C=C2\SC(=O)N(c3ccc(O)cc3)C2=O)c2ccccc21	.	.	.	-35	.	.
CN1CCN(CC(=O)Nc2nc3ccccc3s2)CC1	.	.	.	.	.	.
NS(=O)(=O)c1cccc(NC(=O)Cc2ccc(Cl)c(Cl)c2)c1	.	.	.	.	.	.
CC(C)NC(=O)Nc1ccc2c(c1)C(=O)N([C@H](C)CO)C[C@@H](C)[C@@H](CN(C)C(=O)CCC(F)(F)F)OCCCC[C@H](C)O2	.	.	.	.	.	.
O=C(CC1(c2ccc(Cl)cc2)C2CC3CC(C2)CC1C3)NCCO (stereo not given)	.	.	.	-42.4	.	/
COc1n[nH]c(C(=O)NCc2ccccc2)c1[N+](=O)[O-]	.	.	.	.	.	/
CC(CCC(=O)Nc1nncs1)C(=O)O (stereo not given)	.	.	.	.	.	.
CCOC(=O)N1CCC(N(CCN(C)C)C(=S)Nc2cccc(Cl)c2C)CC1	.	.	.	.	.	/
COc1ccc(S(=O)(=O)N2CCOCC2)cc1NC(=O)CCNC(=O)c1ccc(Cl)cc1	.	/	.	.	.	.
CCOc1ccc(CN(C)CC(=O)NCc2ccccc2Cl)cc1	.	.	.	-28.1	.	/
Cc1cc(C)cc(NC(=O)CSc2nnc(Cn3c(=O)sc4ccccc43)n2C)c1	43.3	.	.	.	/	.
COc1ccc(-c2cc3nc4n(c(=O)c3s2)CCC4)cc1	.	/	.	.	.	.
C[C@@H]1CCCCO[C@H](CN(C)Cc2ccccc2)[C@@H](C)CN([C@H](C)CO)C(=O)c2cc(NC(=O)Nc3ccc(F)cc3)ccc2O1	.	.	.	.	.	.
CC(C)Cc1ccc(C(C)C(=O)O)cc1 (stereo not given)	.	.	.	.	/	.
Cc1ccc2cc3c(nc2c1)N(Cc1ccco1)CC3	/	/	/	/	.	.
CCN(c1ccccc1)S(=O)(=O)c1ccc(Cl)c(C(=O)OCC(=O)c2[nH]c(C)c(C(C)=O)c2C)c1	.	.	.	.	.	.
CC(NC(=O)COC(=O)C1CCN(c2ccc(C(F)(F)F)cn2)CC1)c1ccc(Br)cc1 (stereo not given)	.	.	.	-24.4	.	.
N#Cc1ccccc1NC(=O)COC(=O)C1CCN(C(=O)c2ccc(Cl)cc2)CC1	.	.	.	.	/	.
